The target of assay [1] is T1, Alpha-1B adrenergic receptor (Homo sapiens, UniProt P35368).
T1 sequence (P35368 whole entry): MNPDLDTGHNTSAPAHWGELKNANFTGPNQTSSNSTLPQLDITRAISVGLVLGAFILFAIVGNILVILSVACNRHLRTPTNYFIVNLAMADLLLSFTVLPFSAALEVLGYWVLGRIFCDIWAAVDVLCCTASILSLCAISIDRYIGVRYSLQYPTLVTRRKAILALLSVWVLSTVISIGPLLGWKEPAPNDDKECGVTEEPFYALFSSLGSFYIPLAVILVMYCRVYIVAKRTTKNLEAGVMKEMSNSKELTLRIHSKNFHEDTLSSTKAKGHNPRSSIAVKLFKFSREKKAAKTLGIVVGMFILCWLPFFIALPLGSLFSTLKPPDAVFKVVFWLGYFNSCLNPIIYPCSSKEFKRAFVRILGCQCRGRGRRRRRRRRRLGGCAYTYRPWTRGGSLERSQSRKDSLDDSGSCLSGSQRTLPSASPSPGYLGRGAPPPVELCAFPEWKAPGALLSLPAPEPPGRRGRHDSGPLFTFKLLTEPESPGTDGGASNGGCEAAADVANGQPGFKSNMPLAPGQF
The assay can be described thus: Displacement of [3H]prazosin from human Alpha-1B adrenoceptor expressed in CHO cells. The format is cell-based. In short, it runs like this: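 Membranes ([…], as printed) from CHO cells stably expressing the cloned human α1b subtype were incubated with 0.1–0.4 nM [³H]prazosin and competitor (1 pM up to the top concentration) in 50 mM Tris-HCl, pH 7.4, for 30 min at 25 °C. Non-specific binding was defined with phentolamine, and incubations ended by filtration. Ki was derived from IC50 by Cheng–Prusoff. Reported as pKi from 2–3 triplicate experiments.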
On the technique in general: Loss of bound radioactivity is the signal in a displacement assay; it reports binding, not function.

Assay [2] deals with T2, Alpha-1A adrenergic receptor (Rattus norvegicus) (UniProt P43140).
T2 sequence (whole entry): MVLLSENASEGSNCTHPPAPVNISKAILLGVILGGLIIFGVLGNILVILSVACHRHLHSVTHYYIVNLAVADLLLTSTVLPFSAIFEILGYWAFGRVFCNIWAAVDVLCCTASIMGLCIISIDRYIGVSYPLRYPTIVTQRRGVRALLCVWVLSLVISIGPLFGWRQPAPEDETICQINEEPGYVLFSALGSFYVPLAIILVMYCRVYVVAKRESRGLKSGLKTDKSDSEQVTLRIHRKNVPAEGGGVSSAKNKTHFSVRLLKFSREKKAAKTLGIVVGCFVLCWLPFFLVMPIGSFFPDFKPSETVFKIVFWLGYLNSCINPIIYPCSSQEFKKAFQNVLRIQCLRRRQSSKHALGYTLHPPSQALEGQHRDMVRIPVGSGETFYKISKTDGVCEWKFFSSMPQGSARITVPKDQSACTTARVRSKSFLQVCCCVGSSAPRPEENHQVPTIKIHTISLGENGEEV
The assay can be described thus: (§1) Antagonist activity at alpha1A adrenoceptor in Wistar rat vas deferens assessed as noradrenaline induced contractions after 30 mins. The format is functional, tissue-based. In a few lines:
(§2)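 Prostatic portions (2 cm) of vas deferens from male Wistar rats (275–300 g) were held under 0.35 g tension in Tyrode solution at 37 °C with cocaine present. Tissues were equilibrated 45 min, primed twice with noradrenaline, then given a cumulative isotonic noradrenaline curve.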

In assay [3] the target is T3, Alpha-1B adrenergic receptor (Rattus norvegicus) (UniProt P15823).
T3 sequence (whole entry): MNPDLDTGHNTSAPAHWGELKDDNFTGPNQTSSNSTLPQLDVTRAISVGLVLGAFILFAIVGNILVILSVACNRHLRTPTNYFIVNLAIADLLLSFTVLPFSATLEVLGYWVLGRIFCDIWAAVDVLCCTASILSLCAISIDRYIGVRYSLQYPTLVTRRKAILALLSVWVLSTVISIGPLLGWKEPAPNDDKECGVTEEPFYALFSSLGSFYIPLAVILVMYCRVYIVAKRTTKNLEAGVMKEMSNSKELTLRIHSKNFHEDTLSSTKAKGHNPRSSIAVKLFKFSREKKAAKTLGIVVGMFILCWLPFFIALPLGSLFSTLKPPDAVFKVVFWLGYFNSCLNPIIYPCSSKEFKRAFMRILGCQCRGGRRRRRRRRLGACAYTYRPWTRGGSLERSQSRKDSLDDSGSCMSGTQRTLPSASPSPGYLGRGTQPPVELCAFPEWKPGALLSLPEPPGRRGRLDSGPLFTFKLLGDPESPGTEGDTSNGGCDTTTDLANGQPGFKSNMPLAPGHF
The experiment in a line: (§3) Antagonist activity at Alpha-1B adrenoceptor in Wistar rat spleen assessed as phenylephrine induced contractions after 30 mins. The assay is classed as functional, tissue-based. In short, it runs like this:
(§4)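 Spleen strips from male Wistar rats (275–300 g) were set up in a 20 mL bath of physiological salt solution (pH 7.4, 37 °C, 95% O2/5% CO2) under 1 g tension and equilibrated 2 h. Two cumulative phenylephrine curves were run, each followed by 30 min washing, then 30 min incubation with vehicle or antagonist before a third curve. Values are Schild pA2, or pKB where slopes were nonparallel; 4–6 experiments.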

Assay [4] is filed under the species Rattus norvegicus. The assay can be described thus: Selectivity ratio of EC50 for alpha1A adrenoceptor in Wistar rat vas deferens to EC50 for Alpha-1B adrenoceptor in Wistar rat spleen. The format is tissue-based.
Assay [5] is filed under the species Rattus norvegicus. The experiment in a line: Selectivity ratio of EC50 for alpha1D adrenoceptor in Wistar rat thoracic aorta to Ki for Alpha-1B adrenoceptor in Wistar rat spleen. The format is tissue-based.
The target of assay [6] is T4, Alpha-1A adrenergic receptor (Rattus norvegicus, UniProt P43140).
T4 sequence (P43140 whole entry): T2 sequence (whole entry)
The assay is described as §1. The assay is classed as functional, tissue-based. To be noted: read-out: pA2 (converted). In a few lines:
as §2

The target in assay [7] is T5, Alpha-1B adrenergic receptor (Rattus norvegicus, UniProt P15823).
T5 sequence (P15823 whole entry): T3 sequence (whole entry)
The assay is described as §3. The format is functional, tissue-based. To be noted: read-out: pA2 (converted). In short, it runs like this:
as §4

Assay [8] deals with T6, Alpha-1D adrenergic receptor (Rattus norvegicus) (UniProt P23944).
T6 sequence (whole entry): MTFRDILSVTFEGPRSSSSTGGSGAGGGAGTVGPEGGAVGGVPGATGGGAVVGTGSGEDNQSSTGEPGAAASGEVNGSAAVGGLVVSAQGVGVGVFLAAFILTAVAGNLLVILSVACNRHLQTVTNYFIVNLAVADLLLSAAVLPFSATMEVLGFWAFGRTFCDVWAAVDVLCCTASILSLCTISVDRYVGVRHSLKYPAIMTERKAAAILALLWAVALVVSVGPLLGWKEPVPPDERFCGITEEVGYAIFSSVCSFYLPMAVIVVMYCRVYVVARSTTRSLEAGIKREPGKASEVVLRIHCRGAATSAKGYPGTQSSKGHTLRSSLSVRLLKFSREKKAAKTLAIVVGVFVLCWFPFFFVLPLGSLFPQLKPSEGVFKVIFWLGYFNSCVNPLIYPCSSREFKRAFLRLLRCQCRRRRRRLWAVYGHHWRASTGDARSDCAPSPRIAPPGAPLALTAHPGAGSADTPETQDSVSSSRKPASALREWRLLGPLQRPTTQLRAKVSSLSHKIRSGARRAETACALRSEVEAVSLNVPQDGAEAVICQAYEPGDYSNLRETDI
To be noted: Wistar, Thoracic aorta.

From ChEMBL document CHEMBL1629492 (Eur J Med Chem, 2010) come the findings set out here.

Usually Ki stands for the dissociation constant of the complex between target and ligand, obtained from inhibition or displacement. A low value points to higher affinity. Broadly, the pKb is −log10 of the Kb, conventionally taken in molar units. `COc1ccc(C[C@@H](C)NCCOc2ccccc2OC(C)C)cc1S(N)(=O)=O`: in assay [1], the inhibition constant (Ki) is 1.91 nM. Moreover, the pKb in assay [2] was determined as 9.66; in assay [3], 8.81. The Selectivity ratio stood at 7 in the assay filed under Rattus norvegicus [4] and 3 in the assay listed under Rattus norvegicus [5].

`COc1ccc(C[C@@H](C)NC[C@@H]2Oc3ccccc3O[C@@H]2C)cc1S(N)(=O)=O` had a Ki in assay [1] of 31.6 nM. The Kb in assay [6] was 16.2 nM. The pKb in assay [3] is 7.76. Further, the Selectivity ratio in the assay filed under Rattus norvegicus [4] was 1; in the assay filed under Rattus norvegicus [5], 0.8.

In turn, `COc1ccc(C[C@@H](C)NC[C@H]2Oc3ccccc3O[C@H]2C)cc1S(N)(=O)=O` showed a Ki in assay [1] of 67.6 nM. The Kb in assay [6] was 30.2 nM; in assay [7], 30.9 nM. Also, the Selectivity ratio in the assay filed under Rattus norvegicus [4] came out at 1; in the assay filed under Rattus norvegicus [5], 0.5.

Take `COc1ccc(C[C@@H](C)NCCOc2ccccc2OCC(F)(F)F)cc1S(N)(=O)=O`: the affinity in assay [1], expressed as Ki, was 5.5 nM. For the same compound, the Kb in assay [6] was 0.263 nM; in assay [7], 1.1 nM. In addition, the Selectivity ratio in the assay filed under Rattus norvegicus [4] was determined as 4; in the assay listed under Rattus norvegicus [5], 1.

In the case of `COc1ccc(C[C@@H](C)NCCOc2ccccc2OCc2ccccc2)cc1S(N)(=O)=O`, the affinity in assay [1] corresponds to a Ki of 2.09 nM. The pKb is 9.66 in assay [2], 8.57 in assay [3] and 9.2 in assay [8]. Further, the Selectivity ratio in the assay listed under Rattus norvegicus [4] was determined as 12; in the assay filed under Rattus norvegicus [5] it was 4.
